The IC50 is the concentration at which inhibition is half-maximal. Low values mean greater potency in that assay, high ones weaker potency in that assay.

For test [1], the target named is T1, Coagulation factor VII (Homo sapiens, UniProt P08709).
T1 sequence (P08709 whole entry): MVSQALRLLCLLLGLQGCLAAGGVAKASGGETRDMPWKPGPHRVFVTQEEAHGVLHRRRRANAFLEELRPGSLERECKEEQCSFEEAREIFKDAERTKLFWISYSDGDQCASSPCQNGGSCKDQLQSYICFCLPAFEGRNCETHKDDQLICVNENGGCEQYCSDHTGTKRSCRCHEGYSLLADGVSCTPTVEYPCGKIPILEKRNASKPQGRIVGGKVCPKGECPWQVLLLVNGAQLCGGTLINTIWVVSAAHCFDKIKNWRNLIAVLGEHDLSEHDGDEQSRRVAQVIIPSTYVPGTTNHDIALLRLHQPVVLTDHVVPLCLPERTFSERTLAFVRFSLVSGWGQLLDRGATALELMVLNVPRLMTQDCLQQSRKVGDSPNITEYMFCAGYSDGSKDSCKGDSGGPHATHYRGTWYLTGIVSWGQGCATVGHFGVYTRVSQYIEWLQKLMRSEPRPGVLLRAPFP
Put plainly: Inhibition of tissue coagulation factor VII. The gist of the method:
(§1)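 Chromogenic enzyme assays: factor Xa, thrombin (IIa), or tissue factor/VIIa complex, each with its own specific chromogenic substrate. Activity was followed as the rise in absorbance at 405 nm from released p-nitroaniline as substrate was cleaved. Inhibition was taken as the reduced change in absorbance and expressed as IC50.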

The target of test [2] is Coagulation factor X (Homo sapiens, UniProt P00742). Put plainly: Inhibition of coagulation factor X. The gist of the method:
as §1

Test [3] concerns the target Prothrombin (Homo sapiens, UniProt P00734). Put plainly: Inhibitory activity against thrombin (IIa). The gist of the method: as §1
Test [4] deals with Thrombin and coagulation factor VII (Homo sapiens) (UniProt P00734+P08709). Put plainly: Selectivity ratio for tissue factor VIIa and thrombin (IIa). The test is classed as protein assay.

Coagulation factor X, sequence (P00742 41-179 limits assumed): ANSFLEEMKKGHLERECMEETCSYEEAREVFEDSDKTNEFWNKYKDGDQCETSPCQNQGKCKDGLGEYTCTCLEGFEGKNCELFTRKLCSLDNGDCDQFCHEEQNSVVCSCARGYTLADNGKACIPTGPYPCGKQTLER
Coagulation factor X, sequence (P00742 235-488 limits assumed): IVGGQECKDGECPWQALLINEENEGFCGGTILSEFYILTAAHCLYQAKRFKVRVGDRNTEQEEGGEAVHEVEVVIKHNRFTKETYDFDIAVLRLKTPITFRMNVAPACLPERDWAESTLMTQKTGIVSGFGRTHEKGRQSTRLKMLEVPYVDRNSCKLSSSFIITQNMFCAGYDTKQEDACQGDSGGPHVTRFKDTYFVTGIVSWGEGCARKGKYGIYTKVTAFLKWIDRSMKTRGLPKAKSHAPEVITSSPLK

Consider `N=C(N)NCCC[C@H](NC(=O)[C@H](Cc1cccc(F)c1)NC(=O)[C@@H](Cc1ccccc1)NS(=O)(=O)Cc1ccccc1)C(=O)c1nccs1`, for which the values for the IC50 in test [1], in test [2] and in test [3] were 200 nM, 250 nM and 15000 nM, respectively. Besides, the Ratio in test [4] came to 75.

For `N=C(N)NCCC[C@H](NC(=O)[C@H](CC(N)=O)NC(=O)[C@@H](Cc1ccccc1)NS(=O)(=O)Cc1ccccc1)C(=O)c1nccs1`, the Ratio in test [4] was determined as 58.

For the compound `Cc1cccc(C[C@H](NC(=O)[C@@H](Cc2ccccc2)NS(=O)(=O)Cc2ccccc2)C(=O)N[C@@H](CCCNC(=N)N)C(=O)c2nccs2)c1`, the concentration for half-maximal inhibition (IC50) in test [1] came to 170 nM; in test [2] it was 160 nM; in test [3], 12000 nM.

With `N=C(N)NCCC[C@H](NC(=O)[C@H](Cc1cccnc1)NC(=O)[C@@H](Cc1ccccc1)NS(=O)(=O)Cc1ccccc1)C(=O)c1nccs1`, the Ratio in test [4] was found to be 500.

For `NC(=O)C[C@H](NC(=O)[C@@H](Cc1ccccc1)NS(=O)(=O)Cc1ccccc1)C(=O)N[C@@H](CCCN=C(N)N)C(=O)c1nccs1`, the half-inhibitory concentration (IC50) came to 1030 nM in test [1], 2100 nM in test [2] and 60000 nM in test [3].

Consider `N=C(N)NCCC[C@H](NC(=O)[C@H](Cc1cccc(C(F)(F)F)c1)NC(=O)[C@@H](Cc1ccccc1)NS(=O)(=O)Cc1ccccc1)C(=O)c1nccs1`, for which the half-maximal inhibitory concentration (IC50) in test [1] worked out at 800 nM; in test [2], 1000 nM; in test [3] it was 84900 nM. Also, in test [4], the Ratio is 106.

In the case of `N=C(N)NCCC[C@H](NC(=O)[C@H](Cc1ccc(F)c(F)c1)NC(=O)[C@@H](Cc1ccccc1)NS(=O)(=O)Cc1ccccc1)C(=O)c1nccs1`, the IC50 in test [1] is 160 nM; in test [2] it was 210 nM; in test [3] it was 11200 nM. Further, the Ratio in test [4] is 70.

On to `NC(N)=NCCC[C@H](NC(=O)[C@H](Cc1cccnc1)NC(=O)[C@@H](Cc1ccccc1)NS(=O)(=O)Cc1ccccc1)C(=O)c1nccs1`, for which the 50% inhibitory concentration (IC50) in test [1] was 200 nM; in test [2] it was 290 nM; in test [3], 100000 nM.

For the compound `Cc1cccc(C[C@H](NC(=O)[C@@H](Cc2ccccc2)NS(=O)(=O)Cc2ccccc2)C(=O)N[C@@H](CCCN=C(N)N)C(=O)c2nccs2)c1`, the Ratio in test [4] worked out at 71.

Turning to `N=C(N)NCCC[C@H](NC(=O)[C@H](Cc1cccc(Cl)c1)NC(=O)[C@@H](Cc1ccccc1)NS(=O)(=O)Cc1ccccc1)C(=O)c1nccs1`, the 50% inhibitory concentration (IC50) in test [1] was 230 nM; in test [2], 270 nM; in test [3], 14600 nM. Moreover, the Ratio in test [4] came out at 63.

Turning to `N=C(N)NCCC[C@H](NC(=O)[C@H](Cc1ccccc1F)NC(=O)[C@@H](Cc1ccccc1)NS(=O)(=O)Cc1ccccc1)C(=O)c1nccs1`, the values for the IC50 in test [1], in test [2] and in test [3] were 90 nM, 210 nM and over 30000 nM, respectively. The Ratio in test [4] is over 333.

As for `N=C(N)NCCC[C@H](NC(=O)[C@H](Cc1ccccc1)NC(=O)[C@@H](Cc1ccccc1)NS(=O)(=O)Cc1ccccc1)C(=O)c1nccs1`, the IC50 was 42 nM in test [1], 27 nM in test [2] and 4000 nM in test [3]. For the same compound, the Ratio in test [4] is 95.

`N#CC[C@H](NC(=O)[C@@H](Cc1ccccc1)NS(=O)(=O)Cc1ccccc1)C(=O)N[C@@H](CCCNC(=N)N)C(=O)c1nccs1`: the 50% inhibitory concentration (IC50) in test [1] amounted to 1450 nM; in test [2], 2400 nM; in test [3], 100000 nM. Further, the Ratio in test [4] worked out at 69.

With `N#Cc1ccc(C[C@H](NC(=O)[C@@H](Cc2ccccc2)NS(=O)(=O)Cc2ccccc2)C(=O)N[C@@H](CCCNC(=N)N)C(=O)c2nccs2)cc1`, the IC50 in test [1] came out at 340 nM; in test [2] it was 900 nM; in test [3], 50000 nM. In test [4], the Ratio came to 147.

For `CC[C@@H](C)[C@H](NC(=O)[C@@H](Cc1ccccc1)NS(=O)(=O)Cc1ccccc1)C(=O)N[C@@H](CCCN=C(N)N)C(=O)c1nccs1`, the half-inhibitory concentration (IC50) was determined as 380 nM in test [2] and 19300 nM in test [3]. Besides, the Ratio in test [4] was 64.

Turning to `Cc1ccccc1C[C@H](NC(=O)[C@@H](Cc1ccccc1)NS(=O)(=O)Cc1ccccc1)C(=O)N[C@@H](CCCNC(=N)N)C(=O)c1nccs1`, the IC50 in test [1] worked out at 240 nM; in test [2] it was 330 nM; in test [3], 21700 nM.

`Cc1ccccc1C[C@H](NC(=O)[C@@H](Cc1ccccc1)NS(=O)(=O)Cc1ccccc1)C(=O)N[C@@H](CCCN=C(N)N)C(=O)c1nccs1`: the Ratio in test [4] came out at 90.

These data come from ChEMBL document CHEMBL1136109, “Polymer-assisted solution-phase (PASP) parallel synthesis of an alpha-ketothiazole library as tissue factor VIIa inhibitors” (Bioorg Med Chem Lett, 2003).
